Source: ChEMBL document CHEMBL1151785, “Oleanolic acid and its derivatives: new inhibitor of protein tyrosine phosphatase 1B with cellular activities” (Bioorg Med Chem, 2008)
Activity calls are given as the source filed them. The calls are words filed in the database; no cut-off is given here.

What was measured:
[1] = Selectivity for PTP1B to human recombinant SHP1
[2] = molecular target: Receptor-type tyrosine-protein phosphatase alpha (Homo sapiens, UniProt P18433); experiment: Inhibition of human recombinant PTPalpha
[3] = molecular target: T1, Tyrosine-protein phosphatase non-receptor type 1 (Homo sapiens, UniProt P18031); experiment: Inhibition of PTP1B by pNPP assay
T1 sequence (P18031 whole entry): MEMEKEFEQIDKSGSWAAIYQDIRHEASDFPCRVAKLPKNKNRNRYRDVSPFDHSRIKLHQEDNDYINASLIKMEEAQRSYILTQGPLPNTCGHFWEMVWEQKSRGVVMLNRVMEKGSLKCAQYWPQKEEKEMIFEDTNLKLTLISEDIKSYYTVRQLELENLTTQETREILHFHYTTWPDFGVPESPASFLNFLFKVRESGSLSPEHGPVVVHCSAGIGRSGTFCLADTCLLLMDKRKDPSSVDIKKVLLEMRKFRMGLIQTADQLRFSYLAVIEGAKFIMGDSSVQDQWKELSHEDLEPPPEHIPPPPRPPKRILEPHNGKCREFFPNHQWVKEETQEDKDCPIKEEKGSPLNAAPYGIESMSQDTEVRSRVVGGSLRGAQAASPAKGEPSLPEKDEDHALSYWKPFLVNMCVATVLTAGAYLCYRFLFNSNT

[4] = molecular target: Tyrosine-protein phosphatase non-receptor type 6 (Homo sapiens, UniProt P29350); experiment: Inhibition of human recombinant SHP1
[5] = molecular target: Receptor-type tyrosine-protein phosphatase F (Homo sapiens, UniProt P10586); experiment: Inhibition of human recombinant LAR
[6] = molecular target: Receptor-type tyrosine-protein phosphatase epsilon (Homo sapiens, UniProt P23469); experiment: Inhibition of human recombinant PTPepsilon
[7] = molecular target: T2, Tyrosine-protein phosphatase non-receptor type 2 (Homo sapiens, UniProt P17706); experiment: Inhibition of TCPTP by pNPP assay
T2 sequence (P17706 whole entry): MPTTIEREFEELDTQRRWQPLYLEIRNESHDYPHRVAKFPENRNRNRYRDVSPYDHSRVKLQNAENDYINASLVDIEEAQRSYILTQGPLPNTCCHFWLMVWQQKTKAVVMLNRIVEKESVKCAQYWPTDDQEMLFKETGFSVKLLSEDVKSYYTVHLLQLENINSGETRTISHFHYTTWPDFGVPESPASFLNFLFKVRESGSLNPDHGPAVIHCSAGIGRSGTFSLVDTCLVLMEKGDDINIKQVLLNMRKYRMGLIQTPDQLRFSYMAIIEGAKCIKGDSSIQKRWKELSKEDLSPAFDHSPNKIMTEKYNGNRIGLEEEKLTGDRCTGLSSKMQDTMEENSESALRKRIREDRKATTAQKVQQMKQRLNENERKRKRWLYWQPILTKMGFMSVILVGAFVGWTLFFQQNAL

L6 [8] = experiment: Increase in glucose uptake in rat L6 cells at 1 uM after 3 hrs in absence of insulin relative to basal; type: functional
How it was run: (§1)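 Rat L6 myoblasts grown in α-DMEM with 10% FBS at 37 °C under 5% CO2, then differentiated in α-DMEM with 2% FBS. Used as myotubes on day 5 after 2 h serum-free starvation (0.2% BSA). Compound at 250 nM–2 µM for 3 h without insulin. 2-Deoxy[1,2-3H]glucose uptake measured over 10 min in HEPES saline, pH 7.4, 0.1 mM glucose. Lysate counts normalised to protein, given as % of basal/0.2% DMSO cells.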

L6 [9] = experiment: Increase in glucose uptake in rat L6 cells after 3 hrs in absence of insulin; type: functional, cell-based; how it was run: as §1
[10] = molecular target: RAC-alpha serine/threonine-protein kinase (Homo sapiens) (UniProt P31749); experiment: Increase in human Akt phosphorylation expressed in CHO cells; type: cell-based
How it was run: (§2)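 CHO cells stably carrying human insulin receptor were grown near-confluent, then starved 2 h in serum-free Ham's F-12. Compound was given for 3 h, followed by 10 nM insulin for 10 min. Lysates were run on 8% SDS-PAGE and western blotted for phospho-IR (Tyr1162/1163), phospho-Akt (Ser473) and β-actin, with ECL detection.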

L6 [11] = experiment: Increase in glucose uptake in rat L6 cells at 1 uM after 3 hrs in presence of insulin relative to basal; type: functional; settings: in the assay text read “after 2.5 hrs” for “after 3 hrs”
How it was run: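 Differentiated rat L6 myotubes (day 5) were serum-starved 2 h, exposed to 1.0 µM compound for 2.5 h, then stimulated 30 min with 1, 10 or 100 nM insulin. 2-Deoxy[1,2-3H]glucose uptake was read over 10 min (0.1 mM glucose, HEPES saline pH 7.4). Radioactivity from 0.1% Triton lysates was normalised to protein and expressed relative to basal/DMSO-treated cells.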

[12] = molecular target: Insulin receptor (Homo sapiens) (UniProt P06213); experiment: Increase in human IRbeta phosphorylation expressed in CHO cells; type: cell-based; how it was run: as §2

Chain of Tyrosine-protein phosphatase non-receptor type 6 (P29350 whole entry): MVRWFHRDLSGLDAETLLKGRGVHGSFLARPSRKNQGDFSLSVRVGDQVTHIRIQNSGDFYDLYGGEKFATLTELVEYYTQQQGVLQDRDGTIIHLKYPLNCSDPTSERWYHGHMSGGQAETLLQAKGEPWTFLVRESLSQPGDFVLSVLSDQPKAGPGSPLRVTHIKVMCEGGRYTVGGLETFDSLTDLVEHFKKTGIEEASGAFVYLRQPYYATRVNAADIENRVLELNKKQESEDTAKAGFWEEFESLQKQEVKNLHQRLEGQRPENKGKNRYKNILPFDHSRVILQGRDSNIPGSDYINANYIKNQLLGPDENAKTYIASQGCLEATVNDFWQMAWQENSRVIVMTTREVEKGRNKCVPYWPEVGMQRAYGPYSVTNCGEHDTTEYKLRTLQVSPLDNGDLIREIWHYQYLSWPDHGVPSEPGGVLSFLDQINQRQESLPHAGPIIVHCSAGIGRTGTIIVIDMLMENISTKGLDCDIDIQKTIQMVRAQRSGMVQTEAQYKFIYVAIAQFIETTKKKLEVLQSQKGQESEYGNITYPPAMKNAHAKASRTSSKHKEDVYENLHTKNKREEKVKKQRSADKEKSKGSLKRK
Chain of Receptor-type tyrosine-protein phosphatase epsilon (P23469 whole entry): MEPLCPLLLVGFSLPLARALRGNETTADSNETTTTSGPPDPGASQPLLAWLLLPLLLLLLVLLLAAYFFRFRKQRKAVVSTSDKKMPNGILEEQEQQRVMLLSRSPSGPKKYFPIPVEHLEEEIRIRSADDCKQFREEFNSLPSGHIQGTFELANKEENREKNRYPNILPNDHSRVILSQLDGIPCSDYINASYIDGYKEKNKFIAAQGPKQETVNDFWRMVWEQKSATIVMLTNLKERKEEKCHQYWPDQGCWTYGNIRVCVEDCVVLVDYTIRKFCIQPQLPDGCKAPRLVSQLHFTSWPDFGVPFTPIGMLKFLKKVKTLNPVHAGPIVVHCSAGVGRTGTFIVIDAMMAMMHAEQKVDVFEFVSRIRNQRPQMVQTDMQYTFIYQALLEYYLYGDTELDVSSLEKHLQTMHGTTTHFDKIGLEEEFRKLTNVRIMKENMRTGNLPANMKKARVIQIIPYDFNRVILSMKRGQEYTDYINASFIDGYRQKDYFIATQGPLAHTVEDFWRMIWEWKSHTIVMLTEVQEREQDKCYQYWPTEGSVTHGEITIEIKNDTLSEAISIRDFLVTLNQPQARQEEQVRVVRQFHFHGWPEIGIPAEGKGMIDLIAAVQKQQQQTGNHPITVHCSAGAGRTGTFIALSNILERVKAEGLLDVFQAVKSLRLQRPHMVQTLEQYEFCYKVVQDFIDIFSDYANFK
Chain of Receptor-type tyrosine-protein phosphatase alpha (P18433 whole entry): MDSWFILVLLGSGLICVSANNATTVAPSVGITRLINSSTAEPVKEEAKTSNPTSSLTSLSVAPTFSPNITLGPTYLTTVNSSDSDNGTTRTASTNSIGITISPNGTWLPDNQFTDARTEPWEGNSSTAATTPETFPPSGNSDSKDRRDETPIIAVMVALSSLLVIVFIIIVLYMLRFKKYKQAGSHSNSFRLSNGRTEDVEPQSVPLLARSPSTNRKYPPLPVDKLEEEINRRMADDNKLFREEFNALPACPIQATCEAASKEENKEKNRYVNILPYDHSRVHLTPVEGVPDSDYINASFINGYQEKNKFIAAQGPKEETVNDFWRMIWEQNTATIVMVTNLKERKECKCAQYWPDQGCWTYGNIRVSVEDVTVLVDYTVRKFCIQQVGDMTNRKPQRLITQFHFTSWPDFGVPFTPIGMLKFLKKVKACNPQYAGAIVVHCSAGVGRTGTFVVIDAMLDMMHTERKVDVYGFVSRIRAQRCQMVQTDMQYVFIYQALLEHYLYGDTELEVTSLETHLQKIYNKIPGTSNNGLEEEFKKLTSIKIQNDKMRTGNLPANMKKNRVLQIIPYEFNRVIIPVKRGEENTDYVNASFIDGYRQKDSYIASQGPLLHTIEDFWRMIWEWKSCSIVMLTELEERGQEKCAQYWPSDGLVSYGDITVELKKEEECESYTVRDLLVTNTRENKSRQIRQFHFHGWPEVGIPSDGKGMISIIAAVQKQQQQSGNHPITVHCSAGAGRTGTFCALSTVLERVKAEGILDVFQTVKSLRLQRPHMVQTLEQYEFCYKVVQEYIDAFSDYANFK
Chain of Receptor-type tyrosine-protein phosphatase F (P10586 whole entry): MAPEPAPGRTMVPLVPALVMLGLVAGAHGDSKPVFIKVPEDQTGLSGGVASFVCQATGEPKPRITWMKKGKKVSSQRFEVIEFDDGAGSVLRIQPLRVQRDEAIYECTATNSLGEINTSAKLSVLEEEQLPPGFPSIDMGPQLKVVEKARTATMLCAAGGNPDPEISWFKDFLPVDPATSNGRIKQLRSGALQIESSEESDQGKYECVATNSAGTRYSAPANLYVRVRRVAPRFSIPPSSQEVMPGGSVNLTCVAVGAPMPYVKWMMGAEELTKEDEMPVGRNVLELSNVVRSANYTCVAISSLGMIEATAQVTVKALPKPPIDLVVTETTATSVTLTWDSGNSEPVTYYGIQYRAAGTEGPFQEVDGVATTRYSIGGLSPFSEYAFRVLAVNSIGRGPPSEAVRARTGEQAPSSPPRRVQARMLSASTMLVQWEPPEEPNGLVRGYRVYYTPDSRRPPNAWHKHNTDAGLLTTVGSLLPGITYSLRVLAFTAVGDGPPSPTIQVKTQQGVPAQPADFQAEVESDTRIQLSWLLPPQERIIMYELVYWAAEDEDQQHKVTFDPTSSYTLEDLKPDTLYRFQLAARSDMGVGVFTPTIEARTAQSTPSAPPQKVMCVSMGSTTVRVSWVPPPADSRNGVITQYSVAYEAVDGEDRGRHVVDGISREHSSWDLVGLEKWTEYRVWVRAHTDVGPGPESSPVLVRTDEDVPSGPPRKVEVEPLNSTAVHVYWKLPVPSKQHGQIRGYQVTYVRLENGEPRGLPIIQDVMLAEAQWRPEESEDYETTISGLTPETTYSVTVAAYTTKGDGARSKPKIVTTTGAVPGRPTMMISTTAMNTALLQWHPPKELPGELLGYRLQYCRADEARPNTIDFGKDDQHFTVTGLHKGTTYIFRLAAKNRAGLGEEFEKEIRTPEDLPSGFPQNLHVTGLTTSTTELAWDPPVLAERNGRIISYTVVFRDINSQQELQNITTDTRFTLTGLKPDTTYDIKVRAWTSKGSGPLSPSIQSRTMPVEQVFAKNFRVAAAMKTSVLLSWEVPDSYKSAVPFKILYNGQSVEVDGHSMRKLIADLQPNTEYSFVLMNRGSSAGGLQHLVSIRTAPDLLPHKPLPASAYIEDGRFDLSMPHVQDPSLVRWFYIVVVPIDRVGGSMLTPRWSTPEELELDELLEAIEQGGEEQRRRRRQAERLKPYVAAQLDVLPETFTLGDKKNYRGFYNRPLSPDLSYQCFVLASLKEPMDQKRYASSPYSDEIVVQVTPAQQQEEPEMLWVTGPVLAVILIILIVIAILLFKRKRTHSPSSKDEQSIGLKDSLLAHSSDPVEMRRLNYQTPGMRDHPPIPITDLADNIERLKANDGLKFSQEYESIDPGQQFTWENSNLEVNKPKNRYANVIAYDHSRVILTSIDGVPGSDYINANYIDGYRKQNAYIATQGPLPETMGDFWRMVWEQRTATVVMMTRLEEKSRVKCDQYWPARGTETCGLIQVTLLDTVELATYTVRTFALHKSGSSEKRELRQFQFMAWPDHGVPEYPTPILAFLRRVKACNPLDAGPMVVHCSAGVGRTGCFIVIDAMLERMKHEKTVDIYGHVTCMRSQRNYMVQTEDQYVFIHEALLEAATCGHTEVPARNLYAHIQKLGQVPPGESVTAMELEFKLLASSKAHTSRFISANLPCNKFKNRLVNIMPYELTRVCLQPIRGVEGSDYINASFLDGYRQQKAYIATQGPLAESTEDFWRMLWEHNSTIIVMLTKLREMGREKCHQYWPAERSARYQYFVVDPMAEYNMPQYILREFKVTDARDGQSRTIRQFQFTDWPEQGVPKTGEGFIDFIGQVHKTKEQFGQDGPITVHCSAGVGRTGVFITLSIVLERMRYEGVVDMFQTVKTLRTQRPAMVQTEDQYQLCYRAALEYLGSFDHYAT
Chain of RAC-alpha serine/threonine-protein kinase (Homo sapiens) (P31749 whole entry): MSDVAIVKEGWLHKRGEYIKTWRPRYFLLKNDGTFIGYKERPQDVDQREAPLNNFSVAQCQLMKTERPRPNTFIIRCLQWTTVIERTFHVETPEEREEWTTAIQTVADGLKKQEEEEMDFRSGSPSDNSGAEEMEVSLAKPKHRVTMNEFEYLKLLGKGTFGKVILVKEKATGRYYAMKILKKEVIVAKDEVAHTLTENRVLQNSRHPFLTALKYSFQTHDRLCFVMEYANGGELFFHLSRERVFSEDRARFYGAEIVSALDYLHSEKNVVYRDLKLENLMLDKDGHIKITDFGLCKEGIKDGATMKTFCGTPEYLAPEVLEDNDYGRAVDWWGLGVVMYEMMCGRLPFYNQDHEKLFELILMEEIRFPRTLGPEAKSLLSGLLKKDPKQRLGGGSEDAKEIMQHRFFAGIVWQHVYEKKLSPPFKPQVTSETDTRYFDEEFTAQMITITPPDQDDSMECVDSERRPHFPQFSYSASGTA

Row | Compound | Ratio [1] | IC50 [2] [µM] | IC50 [3] [µM] | IC50 [4] [µM] | IC50 [5] [µM] | IC50 [6] [µM] | IC50 [7] [µM] | Activity (L6 [8]) [%] | Activity (L6 [9]) | Activity [10] | Activity (L6 [11]) [%] | Activity [12]
1 | C[C@H]1[C@H](C)CC[C@]2(C(=O)O)CC[C@]3(C)C(=CC[C@@H]4[C@@]5(C)C[C@@H](O)[C@H](O)C(C)(C)[C@@H]5CC[C@]43C)[C@H]12 [COROSOLIC ACID] | 2 | > 40 | 5.49 | 24.6 | > 40 | > 40 | 11.3 |  |  |  |  | 
2 | CC1(C)CC[C@]2(C(=O)O)CC[C@]3(C)C(=CC[C@@H]4[C@@]5(C)CC[C@H](OC(=O)CC(C)(C)C(=O)O)C(C)(C)[C@@H]5CC[C@]43C)[C@@H]2C1 | 2 | > 40 | 2.33 | 12.4 | > 40 | > 40 | 1.38 |  |  |  |  | 
3 | CC1(C)CC[C@]2(C(=O)O)CC[C@]3(C)C(=CC[C@@H]4[C@@]5(C)CC[C@H](OCc6ccc(C(=O)O)cc6)C(C)(C)[C@@H]5CC[C@]43C)[C@@H]2C1 | 2 | > 40 | 0.54 | 4.05 | > 40 | > 40 | 0.47 |  |  |  |  | 
4 | CC1(C)CC[C@]2(CCCCC(=O)N[C@@H](Cc3ccccc3)C(=O)O)CC[C@]3(C)C(=CC[C@@H]4[C@@]5(C)CC[C@H](OCc6ccc(C(=O)O)cc6)C(C)(C)[C@@H]5CC[C@]43C)[C@@H]2C1 | 2 | > 40 | 0.15 | 0.89 | > 40 | > 40 | 0.16 | 40 | Dose-dependent effect | Active | 20 | Dose-dependent effect
5 | CC1(C)CC[C@]2(C(=O)N[C@@H](Cc3ccccc3)C(=O)O)CC[C@]3(C)C(=CC[C@@H]4[C@@]5(C)CC[C@H](O)C(C)(C)[C@@H]5CC[C@]43C)[C@@H]2C1 |  |  | 3.31 | 12.6 |  |  |  |  |  |  |  | 
6 | CC1(C)CC[C@]2(CCCCC(=O)N[C@@H](Cc3ccccc3)C(=O)O)CC[C@]3(C)C(=CC[C@@H]4[C@@]5(C)CC[C@H](O)C(C)(C)[C@@H]5CC[C@]43C)[C@@H]2C1 | 2 | > 40 | 0.57 | 4.08 | > 40 | > 40 | 0.63 |  |  |  |  | 
7 | CC1(C)CC[C@]2(CCCCC(=O)O)CC[C@]3(C)C(=CC[C@@H]4[C@@]5(C)CC[C@H](O)C(C)(C)[C@@H]5CC[C@]43C)[C@@H]2C1 | 2 | > 40 | 1.33 | 5.2 | > 40 | > 40 | 1.11 |  |  |  |  | 
8 | CC1(C)CC[C@]2(CCC(=O)O)CC[C@]3(C)C(=CC[C@@H]4[C@@]5(C)CC[C@H](O)C(C)(C)[C@@H]5CC[C@]43C)[C@@H]2C1 | 2 | > 40 | 2.1 | 27.4 | > 40 | > 40 | 2.77 |  |  |  |  | 
9 | CC1(C)CC[C@]2(C(=O)O)CC[C@]3(C)C(=CC[C@@H]4[C@@]5(C)CC[C@H](O)C(C)(C)[C@@H]5CC[C@]43C)[C@@H]2C1 [OLEANOLIC_ACID] |  | > 40 |  |  | > 40 | > 40 |  |  |  |  |  | 
10 | C[C@H]1[C@H](C)CC[C@]2(C)CC[C@]3(C)C(=CC(=O)[C@@H]4[C@@]5(C)CC[C@@H](O)[C@](C)(C(=O)O)[C@@H]5CC[C@]43C)[C@H]12 [11-KETO BOSWELLIC ACID] |  |  | 8.04 |  |  |  | 9.45 |  |  |  |  | 
11 | CC1(C)CC[C@]2(C(=O)O)CC[C@]3(C)C(=CC[C@@H]4[C@@]5(C)CCCC(C)(C)[C@@H]5CC[C@]43C)[C@@H]2C1 |  |  | 2.61 |  |  |  | 3 |  |  |  |  | 
12 | COc1ccc(CC(NC(=O)CCCC[C@]23CCC(C)(C)C[C@H]2C2=CC[C@@H]4[C@@]5(C)CC[C@H](O)C(C)(C)[C@@H]5CC[C@@]4(C)[C@]2(C)CC3)C(=O)O)cc1 (stereo partly drawn) |  |  | 0.6 |  |  |  | 0.55 |  |  |  |  | 
13 | C[C@H]1[C@H](C)CC[C@]2(C(=O)O)CC[C@]3(C)C(=CC[C@@H]4[C@@]5(C)C[C@@H](O)[C@H](O)[C@@](C)(CO)[C@@H]5CC[C@]43C)[C@H]12 [ASIATIC ACID] |  |  | > 20 |  |  |  | > 20 |  |  |  |  | 
14 | C[C@H]1[C@H](C)CC[C@]2(C(=O)O)CC[C@]3(C)C(=CC[C@@H]4[C@@]5(C)CC[C@H](O)C(C)(C)[C@@H]5CC[C@]43C)[C@H]12 [URSOLIC ACID] |  | > 40 |  | 25.8 | > 40 | > 40 | 3.33 |  |  |  |  | 
15 | CC1(C)CC[C@]2(CCCCC(=O)NC(Cc3ccc4c(c3)OCO4)C(=O)O)CC[C@]3(C)C(=CC[C@@H]4[C@@]5(C)CC[C@H](O)C(C)(C)[C@@H]5CC[C@]43C)[C@@H]2C1 (stereo partly drawn) | 2 | > 40 | 0.44 | 0.71 | > 40 | > 40 | 0.6 |  |  |  |  | 
16 | C=C1CC[C@]2(C)[C@H]3CC=C4[C@@H]5CC(C)(C)CC[C@]5(C(=O)O)CC[C@@]4(C)[C@]3(C)CC[C@H]2C1(C)C |  |  | 2.85 |  |  |  | 2.53 |  |  |  |  | 
17 | Cc1ccc(CC(NC(=O)CCCC[C@]23CCC(C)(C)C[C@H]2C2=CC[C@@H]4[C@@]5(C)CC[C@H](O)C(C)(C)[C@@H]5CC[C@@]4(C)[C@]2(C)CC3)C(=O)O)cc1 (stereo partly drawn) |  |  | 0.65 |  |  |  | 0.66 |  |  |  |  | 
